The values that follow come from ChEMBL document CHEMBL4814044, “Design and synthesis, biological evaluation of bis-(1,2,3- and 1,2,4)-triazole derivatives as potential antimicrobial and antifungal agents” (2021).

The source made the active and inactive calls. The rule behind the calls is not given here.

What all share (format): functional
The test system of assay [1] is Aspergillus niger. Put plainly: Antifungal activity against Aspergillus niger MTCC 404 assessed as zone of inhibition at 36.6 uM incubated for 2 days by cross streak plate method. The settings on record: MTCC 404, 48 h, time 2 day, read-out: IZ. The method, boiled down:
(§1)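 Fungal strain (A. niger MTCC 404 or S. cerevisiae MTCC 1344) was incubated with the compound for 2 days at 37 °C. Growth inhibition was then assessed by the cross streak plate method.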

For assay [2], the system named is Aspergillus niger. The assay is described as follows: Antifungal activity against Aspergillus niger MTCC 404 assessed as zone of inhibition at 18.3 uM incubated for 2 days by cross streak plate method. The settings on record: MTCC 404, 48 h, time 2 day, read-out: IZ. The method, boiled down:
as §1

Assay [3] is described as follows: Antioxidant activity assessed as DPPH radical scavenging activity.
The subject of assay [4] is Saccharomyces cerevisiae. The assay is described as follows: Antifungal activity against Saccharomyces cerevisiae MTCC 1344 assessed as zone of inhibition at 36.6 uM incubated for 2 days by cross streak plate method. The settings on record: MTCC 1344, 48 h, time 2 day, read-out: IZ. The gist of the method:
(§2)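 S. cerevisiae MTCC 1344 cultures were incubated for 2 days at 37 °C and then tested by the cross streak plate method.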

Another assay relates to Escherichia coli. Put plainly: Antibacterial activity against Escherichia coli MTCC 443 assessed as bacterial growth inhibition by microdilution method. The gist of the method: (§3)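 Broth microdilution against Gram-positive and Gram-negative strains. The endpoint is the minimal inhibitory concentration, in µg/ml.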
(In general: Broth dilution looks for growth in wells or tubes with falling amounts of substance.)

In assay [5] the test system is Aspergillus niger. The assay is described as follows: Antifungal activity against Aspergillus niger MTCC 404 assessed as zone of inhibition at 27.5 uM incubated for 2 days by cross streak plate method. The settings on record: MTCC 404, 48 h, time 2 day, read-out: IZ. The gist of the method:
as §1

The subject of another assay is Bacillus subtilis. The assay is described as follows: Antibacterial activity against Bacillus subtilis MTCC 441 assessed as bacterial growth inhibition by microdilution method. The method, boiled down:
as §3

Assay [6] concerns Saccharomyces cerevisiae. Put plainly: Antifungal activity against Saccharomyces cerevisiae MTCC 1344 assessed as zone of inhibition at 18.3 uM incubated for 2 days by cross streak plate method. The settings on record: MTCC 1344, 48 h, time 2 day, read-out: IZ. The gist of the method:
as §1

The test system of the next assay is Staphylococcus aureus. The assay is described as follows: Antibacterial activity against Staphylococcus aureus MTCC 96 assessed as bacterial growth inhibition by microdilution method. The gist of the method: as §3
The test system of a further assay is Pseudomonas aeruginosa. Put plainly: Antibacterial activity against Pseudomonas aeruginosa MTCC 424 assessed as bacterial growth inhibition by microdilution method. The method, boiled down: as §3
Assay [7] concerns Saccharomyces cerevisiae. Put plainly: Antifungal activity against Saccharomyces cerevisiae MTCC 1344 assessed as zone of inhibition at 27.5 uM incubated for 2 days by cross streak plate method. The settings on record: MTCC 1344, 48 h, time 2 day, read-out: IZ. The method, boiled down:
as §1

Assay [8] relates to Aspergillus niger. Put plainly: Antifungal activity against Aspergillus niger MTCC 404 assessed as zone of inhibition at 23.9 uM incubated for 2 days by cross streak plate method. The settings on record: MTCC 404, 48 h, time 2 day, read-out: IZ. The method, boiled down: as §1
The subject of assay [9] is Saccharomyces cerevisiae. The assay is described as follows: Antifungal activity against Saccharomyces cerevisiae MTCC 1344 assessed as zone of inhibition at 23.9 uM incubated for 2 days by cross streak plate method. The settings on record: MTCC 1344, 48 h, time 2 day, read-out: IZ. The method, boiled down:
as §1

In assay [10] the test system is Aspergillus niger. Put plainly: Antifungal activity against Aspergillus niger MTCC 404 assessed as zone of inhibition at 31.8 uM incubated for 2 days by cross streak plate method. The settings on record: MTCC 404, 48 h, time 2 day, read-out: IZ. The method, boiled down: as §1
Assay [11] concerns Saccharomyces cerevisiae. Put plainly: Antifungal activity against Saccharomyces cerevisiae MTCC 1344 assessed as zone of inhibition at 15.9 uM incubated for 2 days by cross streak plate method. The settings on record: MTCC 1344, 48 h, time 2 day, read-out: IZ. The method, boiled down: as §1
The test system of assay [12] is Saccharomyces cerevisiae. Put plainly: Antifungal activity against Saccharomyces cerevisiae MTCC 1344 assessed as zone of inhibition at 31.8 uM incubated for 2 days by cross streak plate method. The settings on record: MTCC 1344, 48 h, time 2 day, read-out: IZ. The gist of the method: as §1
Assay [13] deals with Aspergillus niger. Put plainly: Antifungal activity against Aspergillus niger MTCC 404 assessed as zone of inhibition at 15.9 uM incubated for 2 days by cross streak plate method. The settings on record: MTCC 404, 48 h, time 2 day, read-out: IZ. The gist of the method: as §1
In assay [14] the test system is Saccharomyces cerevisiae. The assay is described as follows: Antifungal activity against Saccharomyces cerevisiae MTCC 1344 assessed as zone of inhibition at 34.5 uM incubated for 2 days by cross streak plate method. The settings on record: MTCC 1344, 48 h, time 2 day, read-out: IZ. The method, boiled down:
as §2

The subject of assay [15] is Aspergillus niger. Put plainly: Antifungal activity against Aspergillus niger MTCC 404 assessed as zone of inhibition at 17.2 uM incubated for 2 days by cross streak plate method. The settings on record: MTCC 404, 48 h, time 2 day, read-out: IZ. The method, boiled down:
as §1

Assay [16] has as its system Saccharomyces cerevisiae. The assay is described as follows: Antifungal activity against Saccharomyces cerevisiae MTCC 1344 assessed as zone of inhibition at 17.2 uM incubated for 2 days by cross streak plate method. The settings on record: MTCC 1344, 48 h, time 2 day, read-out: IZ. The method, boiled down:
as §1

Assay [17] concerns Aspergillus niger. The assay is described as follows: Antifungal activity against Aspergillus niger MTCC 404 assessed as zone of inhibition at 25.9 uM incubated for 2 days by cross streak plate method. The settings on record: MTCC 404, 48 h, time 2 day, read-out: IZ. The method, boiled down:
as §1

Assay [18] deals with Aspergillus niger. The assay is described as follows: Antifungal activity against Aspergillus niger MTCC 404 assessed as zone of inhibition at 34.5 uM incubated for 2 days by cross streak plate method. The settings on record: MTCC 404, 48 h, time 2 day, read-out: IZ. The gist of the method: as §1
Assay [19] has as its system Saccharomyces cerevisiae. The assay is described as follows: Antifungal activity against Saccharomyces cerevisiae MTCC 1344 assessed as zone of inhibition at 25.9 uM incubated for 2 days by cross streak plate method. The settings on record: MTCC 1344, 48 h, time 2 day, read-out: IZ. The method, boiled down: as §1
For assay [20], the system named is Aspergillus niger. Put plainly: Antifungal activity against Aspergillus niger MTCC 404 assessed as zone of inhibition at 33.7 uM incubated for 2 days by cross streak plate method. The settings on record: MTCC 404, 48 h, time 2 day, read-out: IZ. The gist of the method: as §1
The test system of assay [21] is Saccharomyces cerevisiae. The assay is described as follows: Antifungal activity against Saccharomyces cerevisiae MTCC 1344 assessed as zone of inhibition at 33.7 uM incubated for 2 days by cross streak plate method. The settings on record: MTCC 1344, 48 h, time 2 day, read-out: IZ. The method, boiled down:
as §2

Assay [22] relates to Aspergillus niger. Put plainly: Antifungal activity against Aspergillus niger MTCC 404 assessed as zone of inhibition at 16.8 uM incubated for 2 days by cross streak plate method. The settings on record: MTCC 404, 48 h, time 2 day, read-out: IZ. The method, boiled down: as §1
The test system of assay [23] is Saccharomyces cerevisiae. The assay is described as follows: Antifungal activity against Saccharomyces cerevisiae MTCC 1344 assessed as zone of inhibition at 16.8 uM incubated for 2 days by cross streak plate method. The settings on record: MTCC 1344, 48 h, time 2 day, read-out: IZ. The gist of the method: as §1
Assay [24] relates to Aspergillus niger. The assay is described as follows: Antifungal activity against Aspergillus niger MTCC 404 assessed as zone of inhibition at 25.2 uM incubated for 2 days by cross streak plate method. The settings on record: MTCC 404, 48 h, time 2 day, read-out: IZ. The method, boiled down:
as §1

Assay [25] has as its system Saccharomyces cerevisiae. The assay is described as follows: Antifungal activity against Saccharomyces cerevisiae MTCC 1344 assessed as zone of inhibition at 25.2 uM incubated for 2 days by cross streak plate method. The settings on record: MTCC 1344, 48 h, time 2 day, read-out: IZ. The gist of the method:
as §1

Consider `O=C(CSc1nnc(-c2ccccc2OCc2cn(-c3ccccc3)nn2)n1-c1ccccc1)c1ccccc1`, for which the zone of inhibition at 36.6 µM in the assay with Aspergillus niger [1] and in the assay with Saccharomyces cerevisiae [4] was 3 mm in each case. For the same compound, the values for the zone of inhibition at 18.3 µM with Aspergillus niger [2] and with Saccharomyces cerevisiae [6] were 2.1 mm and 1.5 mm, respectively. The outcome in assay [3] was inactive. Besides, the MIC (in general, the lowest concentration that inhibits growth of the organism) is 9.8 µg/mL with Escherichia coli, 4.9 µg/mL in the assay on Bacillus subtilis, 9.8 µg/mL in the assay with Staphylococcus aureus and 9.1 µg/mL in the assay on Pseudomonas aeruginosa. In addition, the values for the zone of inhibition at 27.5 µM with Aspergillus niger [5] and in the assay on Saccharomyces cerevisiae [7] were 3 mm and 2 mm, respectively.

For `O=C(CSc1nnc(-c2ccccc2OCc2cn(-c3ccc(Cl)cc3)nn2)n1Cc1ccccc1)c1ccc(Cl)cc1`, the zone of inhibition at 23.9 µM in the assay with Aspergillus niger [8] and in the assay on Saccharomyces cerevisiae [9] was 2 mm throughout. The zone of inhibition at 31.8 µM in the assay on Aspergillus niger [10] and in the assay with Saccharomyces cerevisiae [12] was 3 mm throughout. The zone of inhibition at 15.9 µM with Saccharomyces cerevisiae [11] and with Aspergillus niger [13] was 2 mm each time. The result in assay [3] was inactive. Moreover, the MIC stood at 8.5 µg/mL in the assay with Escherichia coli, 4 µg/mL in the assay on Bacillus subtilis, 8 µg/mL with Staphylococcus aureus and 8.2 µg/mL with Pseudomonas aeruginosa.

On to `CC1(C)S[C@@H]2[C@H](NC(=O)[C@H](N)c3ccccc3)C(=O)N2[C@H]1C(=O)O` [AMPICILLIN], for which the MIC with Escherichia coli turned out to be 3.9 µg/mL; with Bacillus subtilis, 10 µg/mL; in the assay with Staphylococcus aureus, 10 µg/mL; in the assay with Pseudomonas aeruginosa, 10 µg/mL.

With `O=C(Sc1nnc(-c2ccccc2OCc2cn(-c3ccc(Cl)cc3)nn2)n1Cc1ccccc1)c1ccccc1`, the zone of inhibition at 34.5 µM in the assay with Saccharomyces cerevisiae [14] was 7.4 mm; in the assay on Aspergillus niger [18], 7.6 mm. In addition, the zone of inhibition at 17.2 µM in the assay on Aspergillus niger [15] came to 5.3 mm; in the assay with Saccharomyces cerevisiae [16], 5 mm. Moreover, the result in [3] was inactive. Besides, the MIC in the assay with Escherichia coli worked out at 6.1 µg/mL; in the assay on Bacillus subtilis, 6.5 µg/mL; in the assay with Staphylococcus aureus, 4.1 µg/mL; with Pseudomonas aeruginosa, 7.3 µg/mL. Further, the zone of inhibition at 25.9 µM in the assay on Aspergillus niger [17] was 6 mm; in the assay on Saccharomyces cerevisiae [19] it was 7 mm.

In the case of `O=C(CSc1nnc(-c2ccccc2OCc2cn(-c3ccccc3)nn2)n1Cc1ccccc1)c1ccc(Cl)cc1`, the zone of inhibition at 33.7 µM with Aspergillus niger [20] and in the assay on Saccharomyces cerevisiae [21] was 3 mm in each case. Also, the outcome in assay [3] was inactive. Moreover, the zone of inhibition at 16.8 µM in the assay on Aspergillus niger [22] was 1.5 mm; in the assay with Saccharomyces cerevisiae [23], 2 mm. For the same compound, the MIC with Escherichia coli turned out to be 9.1 µg/mL; with Bacillus subtilis it was 5 µg/mL; in the assay with Staphylococcus aureus, 9.5 µg/mL; in the assay with Pseudomonas aeruginosa it was 8.8 µg/mL. Besides, the zone of inhibition at 25.2 µM in the assay on Aspergillus niger [24] and with Saccharomyces cerevisiae [25] was 3 mm in each case.

Turning to `O=C(CSc1nnc(-c2ccccc2OCc2cn(-c3ccccc3)nn2)n1-c1ccccc1)c1ccc(Cl)cc1`, the zone of inhibition at 34.5 µM in the assay with Saccharomyces cerevisiae [14] and in the assay with Aspergillus niger [18] was 3 mm in each case. The zone of inhibition at 17.2 µM in the assay on Aspergillus niger [15] came out at 2.1 mm; in the assay on Saccharomyces cerevisiae [16] it was 2 mm. Moreover, the outcome in [3] was inactive. Moreover, the MIC is greater than 45.4 µg/mL with Escherichia coli, 4 µg/mL in the assay with Bacillus subtilis, 8.4 µg/mL in the assay on Staphylococcus aureus and 7.9 µg/mL with Pseudomonas aeruginosa. Further, the zone of inhibition at 25.9 µM with Aspergillus niger [17] and with Saccharomyces cerevisiae [19] was 3 mm each time.
